This is an account of results in ChEMBL document CHEMBL1151249, “Cytotoxic and antimicrobial constituents of the bark of Diospyros maritima collected in two geographical locations in Indonesia” (J Nat Prod, 2004).

Converted amounts (≈) assume the structure as drawn. The source made the active and inactive calls. No cut-off for these calls is given here.

The test system of series [1] is KB. The experiment in a line: Cytotoxicity against human KB cells. Type of series: functional, cell-based. Conditions: read-out: ED50 (the source's name).
Series [2] concerns Lu1. The experiment in a line: Cytotoxicity against human Lu1 cells. Type of series: functional. The conditions noted are these: read-out: ED50 (the source's name).
The test system of series [3] is LNCaP. The experiment in a line: Cytotoxicity against human LNCAP cells. Type of series: functional. The conditions noted are these: read-out: ED50 (the source's name).
Series [4] in a line: Cytotoxicity against human HUVEC. The format is cell-based. The conditions noted are these: HUVEC cells, read-out: ED50 (the source's name).
Series [5] concerns Micrococcus luteus. In words: Antimicrobial activity against Micrococcus luteus after 18 hrs by zone-of-inhibition assay. Type of series: functional, organism-based.
In series [6] the test system is Micrococcus luteus. In words: Antimicrobial activity against Micrococcus luteus assessed as 99.9 % growth inhibition after 18 hrs by zone-of-inhibition assay. The format is functional.
For series [7], the system named is Staphylococcus aureus. In words: Antimicrobial activity against Staphylococcus aureus after 18 hrs by zone-of-inhibition assay. The format is functional, organism-based.
Series [8] relates to Staphylococcus aureus. In words: Antimicrobial activity against Staphylococcus aureus assessed as 99.9 % growth inhibition after 18 hrs by zone-of-inhibition assay. Type of series: functional.
The subject of series [9] is Mycolicibacterium smegmatis. In words: Antimicrobial activity against Mycobacterium smegmatis after 18 hrs by zone-of-inhibition assay. The format is functional, organism-based.
The subject of series [10] is Mycolicibacterium smegmatis. The experiment in a line: Antimicrobial activity against Mycobacterium smegmatis assessed as 99.9 % growth inhibition after 18 hrs by zone-of-inhibition assay. The format is functional.
Series [11] has as its system Mycobacterium avium. In words: Antimicrobial activity against Mycobacterium avium after 18 hrs by zone-of-inhibition assay. The format is functional, organism-based.
In series [12] the test system is Mycobacterium avium. In words: Antimicrobial activity against Mycobacterium avium assessed as 99.9 % growth inhibition after 18 hrs by zone-of-inhibition assay. The format is functional.
Series [13] has as its system Candida albicans. The experiment in a line: Antifungal activity against Candida albicans after 18 hrs by zone-of-inhibition assay. Conditions: Candida albicans, 18 h. Type of series: functional, organism-based.
Series [14] relates to Cryptococcus neoformans. In words: Antifungal activity against Cryptococcus neoformans after 18 hrs by zone-of-inhibition assay. Type of series: functional, organism-based. Conditions: Cryptococcus neoformans, 18 h.
Series [15] deals with Cryptococcus neoformans. The experiment in a line: Antifungal activity against Cryptococcus neoformans assessed as 99.9 % growth inhibition after 18 hrs by zone-of-inhibition assay. Type of series: functional.
Series [16] concerns Saccharomyces cerevisiae. The experiment in a line: Antifungal activity against Saccharomyces cerevisiae after 18 hrs by zone-of-inhibition assay. The format is functional, organism-based.
Series [17] relates to Saccharomyces cerevisiae. In words: Antifungal activity against Saccharomyces cerevisiae assessed as 99.9 % growth inhibition after 18 hrs by zone-of-inhibition assay. Type of series: functional.
Series [18] has as its system Aspergillus niger. The experiment in a line: Antifungal activity against Aspergillus niger after 18 hrs by zone-of-inhibition assay. The format is functional, organism-based.
The test system of series [19] is Aspergillus niger. The experiment in a line: Antifungal activity against Aspergillus niger assessed as 99.9 % growth inhibition after 18 hrs by zone-of-inhibition assay. The format is functional.
Series [20] has as its system Mus musculus. In words: Toxicity in human KB cell xenografted mouse assessed as body weight loss at 5 mg/kg. Type of series: organism-based. The arrangement: dose 5 mg/kg. The conditions noted are these: in vivo. The method, boiled down:
(§1)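 In vivo hollow fiber assay in mice, with KB, LNCaP or Lu1 cancer cells at intraperitoneal and subcutaneous sites. Doses ranged from 1.25 to 10 mg/kg, with six mice per dose group. Body weight and deaths were recorded alongside tumor-cell growth inhibition.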
Background: A xenograft is tissue or cells of one species grown in another, often human tumour cells in immunodeficient mice.

The test system of series [21] is Mus musculus. In words: Toxicity in human LNCaP cell xenografted mouse assessed as body weight loss at 5 mg/kg. The format is organism-based. Also noted: dose 5 mg/kg. Conditions: in vivo. The essentials:
as §1

The test system of series [22] is Mus musculus. The experiment in a line: Toxicity in human LU1 cell xenografted mouse assessed as body weight loss at 5 mg/kg. The format is organism-based. Also noted: dose 5 mg/kg. Conditions: in vivo. The method, boiled down:
as §1

The subject of series [23] is Candida albicans. The experiment in a line: Antimicrobial activity against Candida albicans assessed as 99.9 % growth inhibition after 18 hrs by zone-of-inhibition assay. The format is functional.
Series [24] concerns KB. The experiment in a line: Antitumor activity against human KB cell xenografted mouse by hollow fiber assay. Type of series: functional, cell-based. The method, boiled down: (§2)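 Hollow fiber assay in mice with KB, LNCaP or Lu1 cells in fibers implanted at intraperitoneal and subcutaneous sites. Mice were treated by injection at doses from 1.25 to 10 mg/kg or up to 50 mg/kg. Tumor cell growth inhibition in the fibers was assessed at each site.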

The subject of series [25] is Lu1. The experiment in a line: Antitumor activity against human Lu1 cell xenografted mouse by hollow fiber assay. The format is functional, cell-based. The method, boiled down: as §2
Series [26] concerns LNCaP. In words: Antitumor activity against human LNCAP cell xenografted mouse by hollow fiber assay. The format is functional, cell-based. The essentials:
as §2

Series [27] relates to Mus musculus. In words: Toxicity in human KB cell xenografted mouse at 50 mg/kg. The format is organism-based. Conditions: in vivo. Also noted: dose 50 mg/kg.
In series [28] the test system is Mus musculus. The experiment in a line: Toxicity in human LNCaP cell xenografted mouse at 50 mg/kg. Type of series: organism-based. Also noted: dose 50 mg/kg. Conditions: in vivo.
Series [29] deals with Mus musculus. The experiment in a line: Toxicity in human LU1 cell xenografted mouse at 50 mg/kg. The format is organism-based. The arrangement: dose 50 mg/kg. The conditions noted are these: in vivo.

Regarding `CC1=CC(=O)c2c(O)cccc2C1=O` [PLUMBAGIN], the EC50 came out at 0.3 µg/mL (≈ 1.59 µM) in [1], 0.3 µg/mL (≈ 1.59 µM) in series [2] and 0.4 µg/mL (≈ 2.13 µM) in [3]. Further, the CC50 in series [4] turned out to be 0.4 µg/mL (≈ 2.13 µM). Moreover, the IC50 in series [5] is 80 µg/mL (≈ 425 µM); in series [7], 100 µg/mL (≈ 531 µM); in series [9] it was 300 µg/mL (≈ 1590 µM); in series [11], 600 µg/mL (≈ 3190 µM); in series [13], 9 µg/mL (≈ 47.8 µM); in series [14], 20 µg/mL (≈ 106 µM). Moreover, the values for the IC50 in series [16] and in [18] were 10 µg/mL (≈ 53.1 µM) and 20 µg/mL (≈ 106 µM), respectively. Moreover, the Activity in [6] is 600 µg/mL; in [8], 600 µg/mL; in [10], more than 1000 µg/mL; in series [12] it was more than 1000 µg/mL; in [15], 40 µg/mL; in series [17], 40 µg/mL. In addition, the Activity in series [19] was 400 µg/mL; in [20], “Toxic”; in series [21], “Toxic”; in [22], “Toxic”; in [23] it was more than 1000 µg/mL.
For the molecule `CC1=CC(=O)c2c(O)ccc(-c3ccc(O)c4c3C(=O)C(C)=CC4=O)c2C1=O` [MARITINONE], the EC50 in series [1] is 0.3 µg/mL (≈ 0.801 µM); in [2], 1.4 µg/mL (≈ 3.74 µM); in [3], 2.2 µg/mL (≈ 5.88 µM). In addition, the CC50 in series [4] was 2.2 µg/mL (≈ 5.88 µM). Further, the IC50 was 200 µg/mL (≈ 534 µM) in series [5]; 9 µg/mL (≈ 24 µM) in [7]; 20 µg/mL (≈ 53.4 µM) in series [9]; 600 µg/mL (≈ 1600 µM) in series [11]; 40 µg/mL (≈ 107 µM) in series [13]; 20 µg/mL (≈ 53.4 µM) in series [14]. The IC50 stood at 9 µg/mL (≈ 24 µM) in [16] and 40 µg/mL (≈ 107 µM) in [18]. The Activity is more than 1000 µg/mL in series [6]; 300 µg/mL in series [8]; 80 µg/mL in [10]; 200 µg/mL in series [15]; 80 µg/mL in series [17]; more than 1000 µg/mL in [19]. The Activity result in series [27] was “Toxic”; in [28], “Toxic”; in series [29] it was “Toxic”; in [23] it was 40 µg/mL. Further, the outcome in series [24], in series [25] and in [26] was inactive.
Turning to `CC1=CC(=O)c2c(ccc(C3=C(C)C(=O)c4cccc(O)c4C3=O)c2O)C1=O` [CHITRANONE], the EC50 in [1] was determined as 0.3 µg/mL (≈ 0.801 µM); in series [2], 1.1 µg/mL (≈ 2.94 µM); in series [3] it was 2.2 µg/mL (≈ 5.88 µM). The CC50 in series [4] turned out to be 2.1 µg/mL (≈ 5.61 µM). The IC50 came to 10 µg/mL (≈ 26.7 µM) in series [5]; 90 µg/mL (≈ 240 µM) in series [7]; 6 µg/mL (≈ 16 µM) in series [9]; 5 µg/mL (≈ 13.4 µM) in [11]; 10 µg/mL (≈ 26.7 µM) in series [13]; 3 µg/mL (≈ 8.01 µM) in series [14]. Moreover, the half-maximal inhibitory concentration (IC50) in series [16] came out at 3 µg/mL (≈ 8.01 µM); in series [18], 6 µg/mL (≈ 16 µM). The Activity in series [6] was more than 1000 µg/mL; in [8] it was more than 1000 µg/mL; in [10], 20 µg/mL; in series [12] it was 90 µg/mL; in series [15] it was 10 µg/mL; in series [17] it was 10 µg/mL. In addition, the Activity in series [19] and in [23] was more than 1000 µg/mL each time.

Broadly, the IC50 is the midpoint of a concentration-inhibition curve. Lower therefore signals greater potency in that assay.
